Results as given in ChEMBL document CHEMBL2380272, “Biological evaluation of bisbenzaldehydes against four Mycobacterium species” (Eur J Med Chem, 2013).
In brackets after ≈: the same amount, converted by molar mass.

Tests used:
[1] = Potency index, ratio of MIC50 for Mycobacterium avium subsp. avium ATCC 15769 to MIC50 for Mycobacterium bovis AN5; format: functional
[2] = system: Mycobacterium tuberculosis; experiment: Antimycobacterial activity against Mycobacterium tuberculosis H37Rv ATCC 27294 assessed as growth inhibition at 1 uM after 6 days by luciferase reporter gene assay relative to control; format: functional; details: H37Rv ATCC 27294, 144 h, read-out: GI
In short: (§1)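 Luminescent M. tb H37Rv (hsp60-driven luciferase) in 7H9 + 10% FCS was seeded at 50 000 RLU/mL. Compounds were tested at 10, 1 and 0.1 µM from 10 mM DMSO stocks. After 6 days, luminescence was read with 1% n-decanal. Growth inhibition (%) was expressed against untreated culture, with triplicates.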

[3] = system: Mycobacterium tuberculosis; experiment: Antimycobacterial activity against Mycobacterium tuberculosis H37Rv ATCC 27294 assessed as growth inhibition after 6 days by luciferase reporter gene assay; format: functional; details: H37Rv ATCC 27294, 144 h
In short: (§2)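 Mycobacteria carrying the pSMT1 luciferase reporter plasmid. Compounds came from 10 mM DMSO stocks and were serially diluted in 7H9 + 10% FCS. Thawed bacteria were filtered, recovered 1 h at 37 °C, then added at 50 000 RLU/mL. After 6 days of culture, light was read for 10 s after adding 1% n-decanal. Triplicates were run, and MIC50 was the concentration giving 50% growth inhibition.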

[4] = Selectivity index, ratio of NI50 for human HepG2/C3A cells to MIC50 for Mycobacterium tuberculosis H37Rv ATCC 27294; format: functional
[5] = Cytotoxicity against human HepG2/C3A cells assessed as cell viability at 120 uM after 24 hrs by neutral red uptake assay relative to control; format: cell-based; details: read-out: Activity
In short: (§3)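 C3A cells grown in DMEM + 10% FCS, 40 000 cells/well, recovered overnight at 37 °C, 5% CO2. Exposed 24 h to serial dilutions in DMEM + 10% FCS from 18 mM DMSO stocks, DMSO limited to 1%. Neutral red added for 3 h, cells washed, dye extracted with ethanol/acetic acid (50%/1%), OD read at 540 nm with 620 nm reference. Viability expressed as % of untreated cells.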

[6] = system: Mycobacterium avium subsp. paratuberculosis; experiment: Antimycobacterial activity against Mycobacterium avium subsp. paratuberculosis ATCC 19698 assessed as growth inhibition after 6 days by luciferase reporter gene assay; format: functional; details: ATCC 19698, 144 h; in short: as §2
[7] = system: Mycobacterium tuberculosis; experiment: Antimycobacterial activity against Mycobacterium tuberculosis H37Rv infected in mouse J774.A1 cells at 1 MOI assessed as intracellular bacterial growth inhibition at 0.1 uM after 1 hr by luciferase reporter gene assay relative to control; format: functional; details: J774.A1, 1 h, read-out: GI
[8] = system: Mycobacterium tuberculosis; experiment: Antimycobacterial activity against Mycobacterium tuberculosis H37Rv infected in mouse J774.A1 cells at 1 MOI assessed as intracellular bacterial growth inhibition at 10 uM after 1 hr by luciferase reporter gene assay relative to control; format: functional; details: J774.A1, 1 h, read-out: GI
Salmonella typhimurium [9] = experiment: Genotoxicity in recombinant Salmonella typhimurium TA104 expressing Vibrio fisheri luxabcd genes under transcriptional control of recN2-4 promoter assessed as concentration required to cause DNA damage measured every 5 mins for 4 hrs by vitotox assay in absence of S9 fraction; format: toxicity, organism-based; details: salmonella enterica subsp. enterica serovar typhimurium
In short: (§4)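 VITOTOX genox strain TA104 recN2-4 (recN promoter driving lux). Grown 16 h at 36 °C in poor LB, diluted 125-fold and shaken 1 h, then diluted 10-fold; rat aroclor S9 added for +S9 runs. Incubated at 30 °C with light read every 5 min for 4 h. Signal/noise = exposed over unexposed light. Highest concentration tested 10 µM.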

[10] = Potency index, ratio of MIC50 for Mycobacterium avium subsp. paratuberculosis ATCC 19698 to MIC50 for Mycobacterium bovis AN5; format: functional
[11] = system: Mycobacterium tuberculosis; experiment: Antimycobacterial activity against Mycobacterium tuberculosis H37Rv ATCC 27294 assessed as growth inhibition at 0.1 uM after 6 days by luciferase reporter gene assay relative to control; format: functional; details: H37Rv ATCC 27294, 144 h, read-out: GI; in short: as §1
[12] = Antimycobacterial activity against Mycobacterium avium subsp. avium ATCC 15769 assessed as growth inhibition after 6 days by luciferase reporter gene assay; format: functional; details: ATCC 15769, 144 h; in short: as §2
Salmonella typhimurium [13] = experiment: Toxicity in recombinant Salmonella typhimurium TA104 expressing luxabcd genes under transcriptional control of constitutive pr1 promoter assessed as concentration required to reduce cell viability measured every 5 mins for 4 hrs by vitotox assay in absence of S9 fraction; format: organism-based; details: salmonella enterica subsp. enterica serovar typhimurium
In short: (§5)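 Cytox strain TA104 pr1 (constitutive promoter driving lux), run alongside the genox strain. Grown in poor LB at 36 °C for 16 h, diluted 125-fold and shaken 1 h, then diluted 10-fold, with or without aroclor-rat S9. Luminescence read at 30 °C every 5 min over 4 h; a drop in light signal indicates reduced viability. Top concentration 10 µM.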

[14] = Cytotoxicity against human HepG2/C3A cells assessed as cell viability at 60 uM after 24 hrs by neutral red uptake assay relative to control; format: cell-based; details: read-out: Activity; in short: as §3
[15] = system: Mycobacterium tuberculosis; experiment: Antimycobacterial activity against Mycobacterium tuberculosis H37Rv ATCC 27294 assessed as growth inhibition at 10 uM after 6 days by luciferase reporter gene assay relative to control; format: functional; details: H37Rv ATCC 27294, 144 h, read-out: GI; in short: as §1
Salmonella typhimurium [16] = experiment: Genotoxicity in recombinant Salmonella typhimurium TA104 expressing Vibrio fisheri luxabcd genes under transcriptional control of recN2-4 promoter assessed as concentration required to cause DNA damage measured every 5 mins for 4 hrs by vitotox assay in presence of S9 fraction; format: toxicity, organism-based; details: salmonella enterica subsp. enterica serovar typhimurium, s9, 4 h; in short: as §4
[17] = Cytotoxicity against human HepG2/C3A cells assessed as cell viability at 180 uM after 24 hrs by neutral red uptake assay relative to control; format: cell-based; details: read-out: Activity; in short: as §3
[18] = Toxicity in recombinant Salmonella typhimurium TA104 expressing luxabcd genes under transcriptional control of constitutive pr1 promoter assessed as concentration required to reduce cell viability measured every 5 mins for 4 hrs by vitotox assay in presence of S9 fraction; format: organism-based; details: salmonella enterica subsp. enterica serovar typhimurium; read-out: Activity; in short: as §5
[19] = system: Mycobacterium tuberculosis; experiment: Antimycobacterial activity against Mycobacterium tuberculosis H37Rv infected in mouse J774.A1 cells at 1 MOI assessed as intracellular bacterial growth inhibition at 1 uM after 1 hr by luciferase reporter gene assay relative to control; format: functional; details: J774.A1, 1 h, read-out: GI
Mycobacterium ulcerans = experiment: Antimycobacterial activity against Mycobacterium ulcerans 1615 assessed as growth inhibition after 6 days by luciferase reporter gene assay; format: functional; details: Mycobacterium ulcerans, 1615, 144 h
In short: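 M. ulcerans 1615 carrying pSMT1 luciferase reporter plasmid, stock grown as surface pellicle on Sauton medium, cultured at 32 °C. Serial compound dilutions in 7H9 + 10% FCS from 10 mM DMSO stocks, tested in triplicate. Filtered bacteria added at 50 000 RLU/mL. After 6 days, wells collected and washed with PBS, 1% n-decanal in ethanol added, light read over 10 s. MIC50 = concentration giving 50% inhibition versus untreated.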

[20] = Genotoxicity in human HepG2/C3A cells assessed as DNA fragmentation at 0.75 mM after 24 hrs by alkaline comet assay (reference value: 6.65%); format: toxicity, cell-based; details: 750 µM
[21] = Genotoxicity in human HepG2/C3A cells assessed as DNA fragmentation at 0.5 mM after 24 hrs by alkaline comet assay (reference value: 6.65%); format: toxicity, cell-based; details: 500 µM

Compound	Ratio [1]	inhibition of growth at 1 µM [2] [%]	MIC50 [3] [µM]	Selectivity Index [4]	viability at 24 h, 120 µM [5] [%]	MIC50 [6] [µM]	intracellular bacterial growth inhibition at 0.1 µM [7] [%]	intracellular bacterial growth inhibition at 10 µM [8] [%]	Activity (Salmonella typhimurium [9]) [µM]	Ratio [10]	inhibition of growth at 0.1 µM [11] [%]	MIC50 [12] [µM]	Activity (Salmonella typhimurium [13]) [µM]	viability at 24 h, 60 µM [14] [%]	inhibition of growth at 10 µM [15] [%]	Activity (Salmonella typhimurium [16]) [µM]	viability at 24 h, 180 µM [17] [%]	MCC at 4 h [18] [µM]	percent inhibition of intracellular bacterial growth at 1 µM [19] [%]	MIC50 (Mycobacterium ulcerans) [µM]	further results
O=Cc1ccc(OCCCCCCCCCCOc2ccc(C=O)cc2)cc1	5	71	0.77 (≈ 0.295 µg/mL)	>233.8	96.6	5.45 (≈ 2.08 µg/mL)	11.1	60.9	> 10	5	20	5.61 (≈ 2.15 µg/mL)	> 10	97.7	100	> 10	72.8	> 10	39.6	> 10	
O=Cc1ccc(OCCCCCCCCCOc2ccc(C=O)cc2)cc1	5	59	0.95 (≈ 0.35 µg/mL)	>189.5	93	5.95 (≈ 2.19 µg/mL)	-0.5	62.1	> 10	5	11	5.32 (≈ 1.96 µg/mL)	> 10	100	98	> 10	75.7	> 10	45.7	> 10	
O=Cc1ccc(OCCCCCCOc2ccc(C=O)cc2)cc1	5	65	0.83 (≈ 0.271 µg/mL)	>216.9	85.9	6.56 (≈ 2.14 µg/mL)	3.2	52.6	> 10	5	15	6.18 (≈ 2.02 µg/mL)	> 10	93.4	99	> 10	59.3	> 10	46.6	> 10	
O=Cc1ccc(OCCCCCCCCOc2ccc(C=O)cc2)cc1	5	64	0.85 (≈ 0.301 µg/mL)	>211.8	95.3	5.83 (≈ 2.07 µg/mL)	0.6	58.7	> 10	5	13	5.36 (≈ 1.9 µg/mL)	> 10	97.9	99	> 10	69	> 10	42.9	> 10	
O=Cc1ccc(OCOc2ccc(C=O)cc2)cc1		30	3 (≈ 0.769 µg/mL)	>60	91.6	> 10	1.6	41.3	> 10		< 10	> 10	> 10	96.8	85	> 10	78.6	> 10	35.2	> 10	
O=Cc1ccc(OCCCCCCCCCCCOc2ccc(C=O)cc2)cc1	5	73	0.64 (≈ 0.254 µg/mL)	>281.3	94.1	4.23 (≈ 1.68 µg/mL)	5.2	69.4	> 10	5	25	4.96 (≈ 1.97 µg/mL)	> 10	93.3	100	> 10	75.4	> 10	48.2	9.82 (≈ 3.89 µg/mL)	
CCOS(C)(=O)=O [METHANESULFONIC ACID ETHYL ESTER]																					Activity [20]: 65.15%; Activity [21]: 63.44%
O=Cc1ccc(OCCCCCCCOc2ccc(C=O)cc2)cc1	5	62	0.85 (≈ 0.289 µg/mL)	>211.8	78.9	5.05 (≈ 1.72 µg/mL)	-1.2	55	> 10	5	13	5.12 (≈ 1.74 µg/mL)	> 10	100	99	> 10	53.4	> 10	43.3	> 10	
